In ChEMBL document CHEMBL4699542, “Design and synthesis of novel methoxypyridine-derived gamma-secretase modulators” (Bioorg Med Chem, 2020):
Values after ≈ are worked out from the molar mass of the structure shown. Active and inactive are the calls of the source. No cut-off for these calls is given here.

Legend:
[1] = test system: Gamma-secretase; experiment: Inhibition of gamma secretase in human H4 cells overexpressing APP751 transfected with Myc-tagged Notch assessed as accumulation of Notch substrate at 100 to 300 nM incubated for 24 hrs by Western blot analysis; type: cell-based; settings: h4, 24 h, 0.3 µM, dose 100-300 nM
Procedure, shortened: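 H4 neuroglioma cells stably overexpressing human APP751 were transfected with Myc-tagged NΔE Notch, then treated 24 h with 1 or 10 μM modulator, 100 or 300 nM DAPT, or vehicle. Cells harvested 48 h post-transfection. Western blot with anti-Myc detected NΔE and NICD; β-actin served as loading control.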

[2] = molecular target: Cytochrome P450 2C19 (Homo sapiens, UniProt P33261); experiment: Inhibition of recombinant CYP2C19 (unknown origin) by fluorescence-based assay; type: ADME
Chain of Cytochrome P450 2C19 (P33261 whole entry, canonical isoform): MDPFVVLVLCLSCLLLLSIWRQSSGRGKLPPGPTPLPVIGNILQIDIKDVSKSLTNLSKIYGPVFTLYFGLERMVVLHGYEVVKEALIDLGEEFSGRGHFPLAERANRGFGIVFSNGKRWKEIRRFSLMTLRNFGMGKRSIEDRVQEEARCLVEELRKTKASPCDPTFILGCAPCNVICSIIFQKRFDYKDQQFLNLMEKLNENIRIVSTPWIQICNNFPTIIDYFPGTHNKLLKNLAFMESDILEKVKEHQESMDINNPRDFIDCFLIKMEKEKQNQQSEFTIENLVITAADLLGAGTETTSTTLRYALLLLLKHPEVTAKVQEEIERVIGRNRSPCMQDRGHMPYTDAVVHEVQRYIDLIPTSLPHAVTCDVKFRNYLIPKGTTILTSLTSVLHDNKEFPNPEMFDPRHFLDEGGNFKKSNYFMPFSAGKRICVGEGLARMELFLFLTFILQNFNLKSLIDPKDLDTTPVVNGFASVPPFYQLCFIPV
Procedure, shortened: (§1)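 Recombinant CYP isoforms (five tested) screened for inhibition in fluorescence-based assays; IC50 in μM.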

[3] = test system: Gamma-secretase; experiment: Inhibition of gamma secretase in human H4 cells overexpressing APP751 transfected with Myc-tagged Notch at 1 to 10 uM incubated for 24 hrs in presence of NICD by Western blot analysis; settings: h4, 24 h
[4] = AUClast in CD-1 mouse at 5 mg/kg, po administered as single dose measured up to 24 hrs; type: ADME, organism-based; set-up: route oral, dose 5 mg/kg, time <=24; settings: in vivo
Procedure, shortened: (§2)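 Male CD-1 mice, 6–8 weeks old, single dose by tail vein (1 mg/kg, 3% NMP/45% PEG300/12% ethanol/40% water) or oral gavage (5 mg/kg, 5% NMP/95% PEG300). Retro-orbital plasma sampled 0.083 (iv only) to 24 h, n=3/timepoint, and analysed by HPLC/MS/MS. Non-compartmental analysis. Half-life taken from the terminal phase using ≥3 non-zero points after Tmax.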

[5] = Bioavailability in CD-1 mouse at 1 mg/kg, iv administered as single dose measured up to 24 hrs; type: ADME, organism-based; settings: in vivo
Procedure, shortened: (§3)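 CD-1 mouse PK after single iv (1 mg/kg) and oral gavage (5 mg/kg) dosing, with plasma sampled to 24 h (n=3/timepoint) and measured by HPLC/MS/MS. F(%) = (AUC0-inf po × Dose iv)/(AUC0-inf iv × Dose po) × 100.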

[6] = Metabolic stability in mouse liver microsomes assessed as parent compound remaining at 1 uM incubated for 30 mins; type: ADME, Microsome; settings: 0.5 h
Procedure, shortened: (§4)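 Test compound at 1 μM incubated 30 min with human, rat or mouse liver microsomes (1 mg/mL); parent remaining expressed as %.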

[7] = Protein binding in plasma (unknown origin); type: ADME, cell-free
[8] = molecular target: Gamma-secretase; experiment: Modulation of gamma secretase in human SH-SY5Y cells overexpressing wild type APP751 assessed as effect on amyloid beta42 level by meso scale discovery; type: cell-based
[9] = Cmax in CD-1 mouse at 5 mg/kg, po administered as single dose measured up to 24 hrs; type: ADME, organism-based; set-up: route oral, dose 5 mg/kg, time <=24; settings: in vivo; procedure, shortened: as §2
[10] = Kinetic aqueous solubility of the compound in pH 7.4 PBS buffer by UV/Visible absorbance analysis; type: physicochemical; settings: read-out: Kinetic_solubility
Procedure, shortened: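 Kinetic solubility determined in PBS at pH 7.4 by UV/Vis absorbance, reported in μM.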

[11] = AUC infinity in CD-1 mouse at 1 mg/kg, iv administered as single dose measured up to 24 hrs; type: ADME, organism-based; set-up: route intravenous, dose 1 mg/kg, time <=24; settings: in vivo; procedure, shortened: as §2
[12] = Volume of distribution at steady state in CD-1 mouse at 1 mg/kg, iv administered as single dose measured up to 24 hrs; type: ADME, organism-based; settings: in vivo
Procedure, shortened: (§5)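 Male CD-1 mice, 6–8 weeks old, single tail-vein dose in 3% NMP/45% PEG300/12% ethanol/40% sterile water. Retro-orbital plasma (K3EDTA) taken at 0.083, 0.25, 0.5, 1, 2, 4, 8 and 24 h, n=3/timepoint, analysed by HPLC/MS/MS. Non-compartmental analysis (Model 201, uniform weighting); Tmax read directly from the data.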

[13] = Ratio of drug concentration in CD-1 mouse brain to plasma at 5 mg/kg, po measured after 1 hr; type: ADME, organism-based
Procedure, shortened: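 Male CD-1 mice dosed once iv (1 mg/kg) or by oral gavage (5 mg/kg). Brain and plasma collected 1 h post dose (n=3/timepoint). Drug levels by HPLC/MS/MS; brain/plasma ratio calculated from these levels.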

[14] = Half life in CD-1 mouse at 1 mg/kg, iv administered as single dose measured up to 24 hrs; type: ADME, organism-based; settings: mouse, in vivo, 1 mg/kg, 24 h; procedure, shortened: as §2
[15] = molecular target: Gamma-secretase; experiment: Modulation of gamma secretase in human SH-SY5Y cells overexpressing wild type APP751 assessed as effect on amyloid beta40 level by meso scale discovery; type: cell-based
[16] = molecular target: Gamma-secretase; experiment: Modulation of gamma secretase in human SH-SY5Y cells overexpressing wild type APP751 assessed as inhibition of amyloid beta (35 to 42 residues) formation incubated for overnight by ELISA; type: cell-based
Procedure, shortened: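 SHSY5Y-APP751 cells plated at 75K/well and incubated overnight at 37 °C, then treated 24 h over 10 concentrations ([…]–10 μM, 1:3.16 steps, in duplicate). Medium Aβ42 measured by sandwich ELISA (Aβ35–42 capture, AP-conjugated Aβ1–12 detection, CDP-Star luminescence) against an Aβ42 standard curve.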

[17] = Cmax in CD-1 mouse at 1 mg/kg, iv administered as single dose measured up to 24 hrs; type: ADME, organism-based; set-up: route intravenous, dose 1 mg/kg, time <=24; settings: in vivo; procedure, shortened: as §2
[18] = Oral bioavailability in CD-1 mouse at 5 mg/kg administered as single dose measured up to 24 hrs; type: ADME, organism-based; settings: in vivo; procedure, shortened: as §3
[19] = molecular target: Gamma-secretase; experiment: Modulation of gamma secretase in human SH-SY5Y cells overexpressing wild type APP751 assessed as effect on amyloid beta38 level by meso scale discovery; type: cell-based
[20] = AUC infinity in CD-1 mouse at 5 mg/kg, po administered as single dose measured up to 24 hrs; type: ADME, organism-based; set-up: route oral, dose 5 mg/kg, time <=24; settings: in vivo; procedure, shortened: as §2
[21] = molecular target: Voltage-gated inwardly rectifying potassium channel KCNH2 (Homo sapiens, UniProt Q12809); experiment: Inhibition of human ERG expressed in HEK293 cells by patch clamp assay; type: cell-based
Chain of Voltage-gated inwardly rectifying potassium channel KCNH2 (Q12809 whole entry): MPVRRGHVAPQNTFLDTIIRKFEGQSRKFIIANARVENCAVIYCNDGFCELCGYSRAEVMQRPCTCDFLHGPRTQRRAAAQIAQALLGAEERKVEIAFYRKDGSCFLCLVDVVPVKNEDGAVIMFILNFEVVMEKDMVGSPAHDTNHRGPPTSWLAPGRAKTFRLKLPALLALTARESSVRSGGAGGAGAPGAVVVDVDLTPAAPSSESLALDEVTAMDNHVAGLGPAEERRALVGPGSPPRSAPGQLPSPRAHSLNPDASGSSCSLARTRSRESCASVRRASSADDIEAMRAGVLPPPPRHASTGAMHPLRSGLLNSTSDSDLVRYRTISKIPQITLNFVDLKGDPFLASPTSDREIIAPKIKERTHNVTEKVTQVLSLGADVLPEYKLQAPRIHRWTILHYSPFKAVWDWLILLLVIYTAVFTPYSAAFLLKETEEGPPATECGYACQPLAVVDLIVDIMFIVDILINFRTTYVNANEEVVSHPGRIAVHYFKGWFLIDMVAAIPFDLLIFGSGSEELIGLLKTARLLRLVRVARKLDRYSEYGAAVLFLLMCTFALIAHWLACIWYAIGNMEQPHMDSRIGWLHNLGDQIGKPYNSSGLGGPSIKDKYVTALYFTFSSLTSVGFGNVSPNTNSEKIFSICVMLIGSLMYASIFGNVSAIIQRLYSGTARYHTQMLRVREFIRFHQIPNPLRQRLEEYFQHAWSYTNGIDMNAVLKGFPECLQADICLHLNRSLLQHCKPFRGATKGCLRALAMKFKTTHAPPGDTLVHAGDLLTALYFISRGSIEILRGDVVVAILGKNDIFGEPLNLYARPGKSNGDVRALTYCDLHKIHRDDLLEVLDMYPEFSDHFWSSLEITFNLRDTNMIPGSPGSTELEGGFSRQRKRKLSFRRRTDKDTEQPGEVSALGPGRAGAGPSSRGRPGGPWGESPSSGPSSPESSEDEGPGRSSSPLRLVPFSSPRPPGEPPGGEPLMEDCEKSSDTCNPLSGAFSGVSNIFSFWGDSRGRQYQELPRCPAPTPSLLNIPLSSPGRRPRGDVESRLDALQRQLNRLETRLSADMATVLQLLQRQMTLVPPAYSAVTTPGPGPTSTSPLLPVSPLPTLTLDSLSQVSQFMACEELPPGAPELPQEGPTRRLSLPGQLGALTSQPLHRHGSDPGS

[22] = molecular target: T1, Cytochrome P450 1A2 (Homo sapiens, UniProt P05177); experiment: Inhibition of recombinant CYP1A2 (unknown origin) by fluorescence-based assay; type: ADME; procedure, shortened: as §1
T1 sequence (P05177 whole entry): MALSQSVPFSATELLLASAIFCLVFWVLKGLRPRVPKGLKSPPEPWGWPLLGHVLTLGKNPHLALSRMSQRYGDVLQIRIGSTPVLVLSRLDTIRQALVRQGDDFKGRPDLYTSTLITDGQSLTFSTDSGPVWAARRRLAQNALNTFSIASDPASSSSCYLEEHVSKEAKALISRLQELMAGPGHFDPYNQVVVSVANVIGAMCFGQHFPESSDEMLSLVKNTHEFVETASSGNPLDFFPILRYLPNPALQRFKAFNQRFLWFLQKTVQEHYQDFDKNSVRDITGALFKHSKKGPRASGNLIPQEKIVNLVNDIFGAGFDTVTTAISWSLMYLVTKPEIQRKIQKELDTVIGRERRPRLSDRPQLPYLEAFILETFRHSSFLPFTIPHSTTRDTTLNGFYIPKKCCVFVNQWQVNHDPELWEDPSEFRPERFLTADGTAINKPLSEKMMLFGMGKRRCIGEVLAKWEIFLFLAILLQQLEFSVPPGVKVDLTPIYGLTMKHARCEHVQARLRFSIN

[23] = Tmax in CD-1 mouse at 1 mg/kg, iv administered as single dose measured up to 24 hrs; type: ADME, organism-based; settings: in vivo; procedure, shortened: as §5
[24] = Ratio of drug concentration in CD-1 mouse brain to plasma at 1 mg/kg, iv measured after 1 hr
[25] = AUClast in CD-1 mouse at 1 mg/kg, iv administered as single dose measured up to 24 hrs; type: ADME, organism-based; set-up: route intravenous, dose 1 mg/kg, time <=24; settings: in vivo; procedure, shortened: as §2
[26] = molecular target: Cytochrome P450 2C9 (Homo sapiens, UniProt P11712); experiment: Inhibition of recombinant CYP2C9 (unknown origin) by fluorescence-based assay; type: ADME; procedure, shortened: as §1
Chain of Cytochrome P450 2C9 (P11712 whole entry): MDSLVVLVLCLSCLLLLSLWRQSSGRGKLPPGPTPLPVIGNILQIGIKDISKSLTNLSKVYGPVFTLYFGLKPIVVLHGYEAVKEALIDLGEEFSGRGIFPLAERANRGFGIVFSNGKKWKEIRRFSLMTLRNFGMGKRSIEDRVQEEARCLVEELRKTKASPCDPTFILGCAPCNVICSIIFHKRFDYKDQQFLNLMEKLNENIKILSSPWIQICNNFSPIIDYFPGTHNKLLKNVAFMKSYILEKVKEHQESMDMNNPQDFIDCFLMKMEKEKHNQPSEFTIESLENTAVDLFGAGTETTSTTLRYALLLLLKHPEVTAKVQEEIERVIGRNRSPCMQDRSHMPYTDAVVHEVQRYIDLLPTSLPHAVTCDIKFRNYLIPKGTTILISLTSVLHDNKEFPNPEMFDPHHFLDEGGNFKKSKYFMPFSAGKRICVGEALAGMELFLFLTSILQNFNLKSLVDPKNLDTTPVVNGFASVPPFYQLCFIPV

[27] = Tmax in CD-1 mouse at 5 mg/kg, po administered as single dose measured up to 24 hrs; type: ADME, organism-based; settings: in vivo
Procedure, shortened: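 Male CD-1 mice, 6–8 weeks old, single oral gavage dose in 5% NMP/95% PEG300. Plasma (K3EDTA, retro-orbital, under isoflurane) taken at 0.25, 0.5, 1, 2, 4, 8 and 24 h, n=3/timepoint, analysed by HPLC/MS/MS. Non-compartmental extravascular analysis (Model 200); Tmax taken directly from the data.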

[28] = molecular target: Gamma-secretase (Homo sapiens) (UniProt Q96BI3+Q9NZ42+Q8WW43+P49768+Q92542+P49810); experiment: Modulation of gamma secretase in human SH-SY5Y cells overexpressing wild type APP751 assessed as effect on total amyloid beta level by meso scale discovery; type: cell-based
Procedure, shortened: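 SHSY5Y cells stably overexpressing wild-type human APP751 treated with the compound over a concentration range. Aβ38, Aβ40, Aβ42 and total Aβ in the medium measured by MSD triplex immunoassay (4G8 detection, 2 h at room temperature). Concentrations back-fitted from standard curves.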

[29] = molecular target: Cytochrome P450 2D6 (Homo sapiens, UniProt P10635); experiment: Inhibition of recombinant CYP2D6 (unknown origin) by fluorescence-based assay; type: ADME; procedure, shortened: as §1
Chain of Cytochrome P450 2D6 (P10635 whole entry): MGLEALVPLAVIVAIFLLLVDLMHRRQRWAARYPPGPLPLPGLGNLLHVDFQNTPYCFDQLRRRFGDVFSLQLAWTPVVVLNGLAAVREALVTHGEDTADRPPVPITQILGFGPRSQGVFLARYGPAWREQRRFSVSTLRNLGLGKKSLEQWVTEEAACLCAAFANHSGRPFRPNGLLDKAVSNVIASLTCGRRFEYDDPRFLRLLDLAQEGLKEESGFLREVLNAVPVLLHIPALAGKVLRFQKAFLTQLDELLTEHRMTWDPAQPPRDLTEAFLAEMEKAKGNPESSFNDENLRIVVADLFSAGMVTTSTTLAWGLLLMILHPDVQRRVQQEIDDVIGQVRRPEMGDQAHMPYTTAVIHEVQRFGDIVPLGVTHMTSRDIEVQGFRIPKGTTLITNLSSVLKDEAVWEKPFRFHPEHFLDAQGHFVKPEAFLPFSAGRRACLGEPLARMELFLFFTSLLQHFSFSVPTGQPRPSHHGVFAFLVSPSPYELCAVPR

[30] = molecular target: Cytochrome P450 3A4 (Homo sapiens, UniProt P08684); experiment: Inhibition of recombinant CYP3A4 (unknown origin) by fluorescence-based assay; type: ADME
Chain of Cytochrome P450 3A4 (P08684 whole entry): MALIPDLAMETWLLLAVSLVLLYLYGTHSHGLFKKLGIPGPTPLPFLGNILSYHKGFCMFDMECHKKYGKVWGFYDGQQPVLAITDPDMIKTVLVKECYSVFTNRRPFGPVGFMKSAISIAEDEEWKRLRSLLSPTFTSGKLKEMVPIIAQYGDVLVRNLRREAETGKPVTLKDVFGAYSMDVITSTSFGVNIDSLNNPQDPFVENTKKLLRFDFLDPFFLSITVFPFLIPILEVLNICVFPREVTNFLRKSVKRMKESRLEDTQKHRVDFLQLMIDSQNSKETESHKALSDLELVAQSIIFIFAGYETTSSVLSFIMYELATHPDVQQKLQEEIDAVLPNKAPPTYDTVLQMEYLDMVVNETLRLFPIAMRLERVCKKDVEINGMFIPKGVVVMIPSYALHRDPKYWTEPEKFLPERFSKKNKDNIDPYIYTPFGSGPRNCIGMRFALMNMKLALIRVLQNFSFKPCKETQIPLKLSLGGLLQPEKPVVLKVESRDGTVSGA

[31] = Metabolic stability in human liver microsomes assessed as parent compound remaining at 1 uM incubated for 30 mins; type: ADME, Microsome; settings: microsomes, 0.5 h, 1 µM; procedure, shortened: as §4
[32] = Metabolic stability in rat liver microsomes assessed as parent compound remaining at 1 uM incubated for 30 mins; type: ADME, Microsome; settings: 0.5 h; procedure, shortened: as §4

For `C[C@H](NC(=O)Cc1cc(F)cc(F)c1)C(=O)N[C@H](C(=O)OC(C)(C)C)c1ccccc1`, the “inhibition (INH)” value [1] was “Active”.
With `CCn1nc2c(c1Nc1nc(-c3ccc(-n4cnc(C)c4)c(OC)n3)cs1)CCCC2` the IC50 [2] was 5.9 µM, the “inhibition (INH)” value [3] was “Not Active” and the AUClast [4] was 1089 ng·h/mL. It also gave an F [5] of 100%, a Stabilty [6] of 64% and a PPB [7] of 99.6%. It also gave an IC50 [8] of 0.058 µM, a Cmax [9] of 705 ng/mL and a solubility kinetic [10] of 4.5 µM (≈ 1.96 µg/mL). The AUC [11] was 463 ng·h/mL, the Vdss [12] was 1.413 L/kg and the BPR [13] was 0.4. The t1/2 [14] was 30 min, the IC50 [15] was 0.104 µM and the IC50 [16] was 0.06 µM. For the same molecule, the Cmax [17] was 824 ng/mL, the F [18] was 53.7% and the EC50 [19] was 0.305 µM. For the same molecule, the AUC [20] was 1243 ng·h/mL, the IC50 [21] was 8.6 µM and the IC50 [22] was > 100 µM. For the same molecule, the Tmax [23] was 4.98 min, the BPR [24] was 0.4 and the AUClast [25] was 443 ng·h/mL. For the same molecule, the IC50 [26] was 9 µM, the Tmax [27] was 15 min and the Activity [28] was “inactive”. The IC50 [29] was > 100 µM, the IC50 [30] was 3.7 µM and the Stabilty [31] was 36%. The Stabilty [32] was 71%.
